EP2 mod = EP2 receptor modulators, cAMP readout, primary screen, cell-based, HTRF cAMP, PGE2 stimulation; induction, % at 25 µM; AID 940, 2007; EP2-expressing cells, cAMP HTRF FRET, PGE2 co-stimulation; Prostaglandin E2 receptor EP2 subtype (Homo sapiens), P43116; actives 0.83% (n = 260,000);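 active means compounds whose cAMP rise, as percent of the full-agonist control response, exceeds 60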;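 further: rat C6 glioma line stably carrying human EP2 under a CMV promoter; the protocol text gives 20 µM as final concentration; 100% = response of wells given 1 µM PGE2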
NPY2 pot ag = NPY-Y2 potentiators or agonists, primary screen, cell-based; cells expressing NPY-Y2, potentiator/agonist read-out; activation, % at 3.6 µM; actives 0.45% (n = 220,000); in the data active means activation above about 27%;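 further: cells stimulated with NPY near EC25 plus isoproterenol at EC100; 0% = vehicle plus submaximal agonist and 100% = vehicle plus saturating agonist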
Target sequence (P49146 whole entry, looked up): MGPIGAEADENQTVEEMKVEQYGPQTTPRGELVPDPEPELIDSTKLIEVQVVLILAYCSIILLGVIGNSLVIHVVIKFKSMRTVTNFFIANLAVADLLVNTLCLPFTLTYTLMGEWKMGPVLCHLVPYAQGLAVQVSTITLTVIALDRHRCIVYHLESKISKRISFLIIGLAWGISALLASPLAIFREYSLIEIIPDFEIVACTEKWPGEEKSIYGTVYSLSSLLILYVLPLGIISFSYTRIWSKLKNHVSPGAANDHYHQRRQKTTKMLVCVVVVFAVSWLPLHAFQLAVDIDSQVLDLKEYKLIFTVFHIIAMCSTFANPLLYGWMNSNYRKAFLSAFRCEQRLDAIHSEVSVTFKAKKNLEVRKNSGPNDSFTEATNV
NPY-Y1 antag = NPY-Y1 receptor antagonists, primary screen, cell-based; Neuropeptide Y receptor type 1 (Homo sapiens), P25929; HEK293-CNG Y1 cells, membrane potential fluorescence; NPY at EC95, then isoproterenol; inhibition, % at 3.6 µM; actives 1% (n = 200,000); AID 1040, 2008;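 active means inhibition above the campaign mean inhibition of all tested compounds plus 3 SD, cut at about 20% in these data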;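 further: 0% = DMSO wells given NPY plus isoproterenol and 100% = isoproterenol alone without NPY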
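Assay system: HEK293 Y1/CNG channel cell line; Doses: single compound dose of 3.6 µM, 0.4% DMSO; Timing: dye 3 h, compound 60 min room temperature, stimulation 45 min; Technique: Membrane-potential fluorescent dye readout; Measure: % inhibition of NPY effect.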
PGE2 EP2 inh = human EP2 receptor antagonists, primary screen, TR-FRET cAMP, C6 glioma cells | C6 glioma cells expressing human EP2; cells stimulated with saturating PGE2 | Prostaglandin E2 receptor EP2 subtype (Homo sapiens), P43116 | inhibition, % at 25 µM | actives 0.52% (n = 260,000) | AID 1422, 2008;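 active means percent inhibition above 40 after rounding to a whole number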;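 further: rat C6 glioma host cells with rolipram phosphodiesterase inhibitor present; the protocol text gives 20 µM as final concentration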
NPY-Y1 PAM-ag = NPY-Y1 receptor potentiators or agonists, primary screen, cell-based | Neuropeptide Y receptor type 1 (Homo sapiens), P25929 | actives 0.37% (n = 220,000) | NPY-Y1 expressing cells, potentiator/agonist activation | AID 1304, 2008 | activation, % at 3.6 µM; in the data active means activation above about 33%, passing the limit was not always enough;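 further: cells stimulated with NPY at EC10 then isoproterenol at EC100; 0% = low agonist plus stimulus and 100% = saturating agonist plus stimulus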
NPY-Y2 antag = NPY-Y2 receptor antagonists, primary screen, cell-based | Neuropeptide Y receptor type 2 (Homo sapiens), P49146 | NPY-Y2 expressing cells, antagonist mode | inhibition, % at 2.7 µM | actives 0.99% (n = 140,000); in the data active means inhibition above about 17%;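 further: 0% = vehicle with agonist challenge and 100% = reference antagonist with challenge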
Starred values were filed as active, the others as inactive; . = no result shown. Sampled rows, rich in hits. Any-hit rate of the full collection: about 2.8%.

SMILES	EP2 mod	NPY2 pot ag	NPY-Y1 antag	PGE2 EP2 inh	NPY-Y1 PAM-ag	NPY-Y2 antag
CCn1c(SCC(=O)N2CCN(c3cccc(Cl)c3)CC2)nc2ccccc2c1=O	-71.0	-8.9	23.9*	29.2	-34.7	23.9*
CN1[C@@H](C(=O)N2CCCCCC2)C[C@@H](c2ccco2)NS1(=O)=O	1.3	.	.	.	.	.
S=c1[nH]cc(-c2ccccc2)n1-c1cccc(Cl)c1	-4.5	32.4*	-5.7	6.1	39.2*	-2.5
CCOC(=O)Cn1c(=O)oc2cc(S(=O)(=O)Nc3cccc(C)c3)ccc21	-9.5	42.7*	-6.2	11.5	32.1*	-4.0
Cc1ccc(NC(=O)CN2CCC(c3nc4ccc(Cl)cc4[nH]3)CC2)cc1	-80.3	.	.	8.5	.	.
CCOc1ccc(N2C(=O)C(CC(=O)Nc3ccccc3)N(Cc3ccccn3)C2=S)cc1 (centres undefined)	-42.1	13.8	-9.7	1.1	22.9	.
O=C(Nc1ccccc1)c1sccc1Oc1ccc([N+](=O)[O-])cc1F	63.2*	1.0	6.1	11.2	-2.6	.
CCN1C/C(=C/c2cccc([N+](=O)[O-])c2)C(=O)/C(=C/c2cccc([N+](=O)[O-])c2)C1	-56.1	7.5	2.8	46.0*	-11.6	1.2
Cc1cc(=O)[nH]c(SCC(=O)N2CCC(C(N)=O)CC2)n1	13.4	12.9	7.3	5.9	-20.3	1.5
Clc1ccccc1-c1nnc(-c2ccccc2Cl)o1	43.6	-4.2	4.1	20.5	-21.0	14.4
CC(C)c1ccc(NC(=S)NN2CCOCC2)cc1	-3.4	88.6*	0.9	7.5	88.3*	0.6
CCCn1c(Cc2ccccc2)n[nH]c1=S	37.8	-8.7	7.3	19.0	-2.9	3.8
Cc1ccc2cc3c(N)c(C(=O)N4CCOCC4)sc3nc2c1C	-109.6	.	.	9.1	.	.
Cn1c(=O)c2c(ncn2CN2CCN(Cn3cnc4c3c(=O)n(C)c(=O)n4C)CC2)n(C)c1=O	6.3	.	.	45.9*	.	.
Cc1nc2sc(C#N)c(N)c2c2c1CCCC2	.	-43.4	21.7*	16.7	-84.4	25.0*
COc1ccc(NC(=O)c2ccc(OC(F)F)cc2)cc1Cl	-68.7	-3.5	6.3	-0.1	-13.6	2.6
O=C(O)c1cccc(Cn2c(Cl)c(/C=N/NC(=O)c3ccc(O)cc3)sc2=O)c1	61.4*	-18.5	.	3.3	-4.2	.
Brc1cc2c(cc1Br)OCCOCCOCCOCCO2	-34.9	-4.5	3.1	2.4	-2.0	.
CC(C)Sc1cc(N2CCCC2)nc(-c2ccccc2)n1	40.6	7.7	4.4	11.5	10.8	-0.5
Cc1ccc(C2(C(=O)N[C@@H](Cn3nc(C4CC4)ccc3=O)C(C)C)CC2)cc1	-39.6	.	.	7.2	.	.
COCCn1c(SCC#N)nnc1-c1ccc(OC)cc1	23.7	-5.2	9.9	123.1*	-2.1	-0.3
CCOc1cccc2sc(N(CCCN(C)C)C(=O)Cc3ccccc3)nc12	-35.6	12.6	2.7	4.6	5.0	.
Clc1cccc(-c2nnc(SC/C=C/c3ccccc3)n2Cc2ccco2)c1	32.2	-7.0	26.3*	7.4	-20.4	36.5*
Cc1cc2c(C)ccc(C)c2nc1SCC(=O)c1cccs1	62.6*	-17.0	9.3	4.0	-14.8	8.9
CC(C)Sc1nc(N2CCCC2)c2c(c1C#N)CC(C)(C)OC2	63.2*	1.3	11.8	15.5	-2.6	5.5
COc1ccc(NS(=O)(=O)c2cc(OC)ccc2NC(=O)c2cc(C)oc2C)cc1	-24.6	23.8	20.4*	10.9	24.5	5.0
COCCCn1c(SCC(=O)Nc2ccc(C)cc2)nnc1-c1ccoc1C	43.0	.	.	1.6	.	.
NC(=O)NC(=O)CSc1nc2sc(-c3ccccc3)cc2c(=O)n1-c1ccccc1	64.5*	3.4	-3.6	3.4	6.6	.
CCn1c(SCC(=O)Nc2sc(C)c(C)c2C#N)nc2sc3c(c2c1=O)CCC3	69.3*	.	.	14.7	.	.

Compound activity as filed in PubChem.
